Like-named read-outs stand apart in the source and are kept apart here.
What was measured:
μ-opioid receptors = settings: ref Matsumoto et al., 2004, 2006; cited from earlier work
[1] = at equi-antinociceptive doses; ref Matsumoto et al., 2006; cited from earlier work
[2] = Intravenous pharmacokinetic study in rats; format: in vivo; settings: 4 mg/kg IV bolus, male Sprague Dawley rats, n=6, mean ± SD
Procedure, shortened: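 Male rats 240-250 g, housed 48 h, fasted 12 h predose and 4 h postdose, water free. Dosed via jugular vein cannula, 30 s bolus in 10% PEG 400 in water, prepared same day. Chloroform liquid-liquid extraction with tryptoline internal standard. Noncompartmental analysis.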

mice = settings: ref Matsumoto et al., 2005, cited from earlier work
opioid receptors [3] = settings: in vitro assays; ref Horie et al., 2005; cited from earlier work
[4] = Stability of 7-OHMG in rat plasma QC samples; format: in vitro ADME; settings: for Concentration measured: n=6
opioid receptors [5] = settings: pharmacological experiments; ref Watanabe et al., 1997; cited from earlier work
[6] = rat plasma, long term 30 days at -20 °C, spiked 20 ng/mL
[7] = rat plasma, long term 30 days at -20 °C, spiked 600 ng/mL
[8] = rat plasma, long term 30 days at -20 °C, spiked 3200 ng/mL
[9] = rat plasma, short term 12 hr at 25 °C, spiked 20 ng/mL
[10] = rat plasma, short term 12 hr at 25 °C, spiked 600 ng/mL
[11] = rat plasma, short term 12 hr at 25 °C, spiked 3200 ng/mL
[12] = rat plasma, three freeze thaw cycles, spiked 20 ng/mL
[13] = rat plasma, three freeze thaw cycles, spiked 600 ng/mL
[14] = rat plasma, three freeze thaw cycles, spiked 3200 ng/mL
[15] = reconstituted plasma extract, auto sampler 12 hr at 25 °C, spiked 20 ng/mL
[16] = reconstituted plasma extract, auto sampler 12 hr at 25 °C, spiked 600 ng/mL

CC[C@@H]1CN2CC[C@@]3(O)C(=Nc4cccc(OC)c43)[C@@H]2C[C@@H]1/C(=C\OC)C(=O)OC [7-OHMG, 7-hydroxymitragynine]
Affinity for μ- versus δ- and κ-opioid receptors (μ-opioid receptors): higher affinity for μ-opioid receptors relative to the δ- and κ- receptors | Times less constipating than morphine [1]: 4.9-6.4 times | AUC0→∞ [2]: 98.3 ± 32.1 µg·min/mL | CL [2]: 44.2 ± 14.8 mL/min/kg | Cmax [2]: 3000 ± 300 ng/mL | MRT [2]: 70.9 ± 10.0 min | T1/2 [2]: 22.9 ± 3.6 min | Vd [2]: 1.5958 ± 0.5863 L/kg | Place preference (mice; 1 mg/kg dose): slight place preference | Place preference (mice; 2 mg/kg dose): strong place preference | Opioid agonistic effect among constituents of Mitragyna speciosa (opioid receptors [3]): most potent effect | Short-term stability in plasma ([4]; 12 h at room temperature): stable | Auto-sampler stability of reconstituted samples ([4]; 12 h in auto-sampler at 25 °C): stable | Long-term stability in plasma ([4]; 30 days at -20 °C): stable | Accuracy (measured vs spiked concentration) [4, 6]: 98% | Concentration measured [4, 6]: 19.6 ± 0.8 ng/mL | Accuracy (measured vs spiked concentration) [4, 7]: 101.7% | Concentration measured [4, 7]: 610.4 ± 28.8 ng/mL | Accuracy (measured vs spiked concentration) [4, 8]: 95.6% | Concentration measured [4, 8]: 3058.2 ± 320.4 ng/mL | Accuracy (measured vs spiked concentration) [4, 9]: 101.5% | Concentration measured [4, 9]: 20.3 ± 1.3 ng/mL | Accuracy (measured vs spiked concentration) [4, 10]: 108.8% | Concentration measured [4, 10]: 652.7 ± 17.8 ng/mL | Accuracy (measured vs spiked concentration) [4, 11]: 102.8% | Concentration measured [4, 11]: 3289.4 ± 197.2 ng/mL | Accuracy (measured vs spiked concentration) [4, 12]: 102% | Concentration measured [4, 12]: 20.4 ± 0.3 ng/mL | Accuracy (measured vs spiked concentration) [4, 13]: 105.2% | Concentration measured [4, 13]: 631.3 ± 40.2 ng/mL | Accuracy (measured vs spiked concentration) [4, 14]: 103.5% | Concentration measured [4, 14]: 3312.5 ± 163.5 ng/mL | Accuracy (measured vs spiked concentration) [4, 15]: 95.5% | Concentration measured [4, 15]: 19.1 ± 0.7 ng/mL | Accuracy (measured vs spiked concentration) [4, 16]: 94.7% | Concentration measured [4, 16]: 568.3 ± 43.9 ng/mL | Accuracy (measured vs spiked concentration) ([4]; reconstituted plasma extract, auto sampler 12 hr at 25 °C, spiked 3200 ng/mL): 99.8% | Freeze-thaw stability in plasma ([4]; three freeze-thaw cycles, stored at -20 °C and thawed to room temperature): stable

mitragynine
Effect on opioid receptors (opioid receptors [5]): agonistic effects on opioid receptors

Reference: paper PMC4029328 (Biomedical chromatography : BMC, 2013)
